Measurements published in ChEMBL document CHEMBL3232876, “Novel R-(+)-limonene-based thiosemicarbazones and their antitumor activity against human tumor cell lines” (Eur J Med Chem, 2014).

Assays:
U-251 = assay: Growth inhibition of human U251 cells after 48 hrs by sulforhodamine B assay; assay type: functional; conditions: U-251, 48 h
Outline: (§1)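 Tumour lines from NCI and Vero from the Rio de Janeiro Cell Bank, grown in RPMI 1640 with 5% fetal bovine serum, with penicillin:streptomycin added to experimental cultures. Each compound was tested at four 10-fold dilutions; sulforhodamine B staining at time zero and 48 h. Proliferation was calculated against T0 and drug-free controls, and GI50 came from sigmoidal regression of the concentration-response curves. Representative experiment in triplicate.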

[1] = Growth inhibition of human UACC62 cells after 48 hrs by sulforhodamine B assay; assay type: functional; conditions: UACC-62, 48 h; outline: as §1
MCF7 = assay: Growth inhibition of human MCF7 cells after 48 hrs by sulforhodamine B assay; assay type: functional; conditions: MCF7, 48 h; outline: as §1
[2] = Growth inhibition of human NCI-ADR-RES cells after 48 hrs by sulforhodamine B assay; assay type: functional; outline: as §1
NCI-H460 = assay: Growth inhibition of human NCI-H460 cells after 48 hrs by sulforhodamine B assay; assay type: functional; conditions: NCI-H460, 48 h; outline: as §1
786-0 = assay: Growth inhibition of human 786-0 cells after 48 hrs by sulforhodamine B assay; assay type: functional; conditions: 786-0, 48 h; outline: as §1
PC-3 = assay: Growth inhibition of human PC3 cells after 48 hrs by sulforhodamine B assay; assay type: functional; conditions: PC-3, 48 h; outline: as §1
[3] = Growth inhibition of human OVCAR3 cells after 48 hrs by sulforhodamine B assay; assay type: functional; conditions: OVCAR-3, 48 h; outline: as §1
HT-29 = assay: Growth inhibition of human HT-29 cells after 48 hrs by sulforhodamine B assay; assay type: functional; conditions: HT-29, 48 h; outline: as §1
K562 = assay: Growth inhibition of human K562 cells after 48 hrs by sulforhodamine B assay; assay type: functional; conditions: K562, 48 h; outline: as §1
[4] = (§2) Growth inhibition of African green monkey Vero cells after 48 hrs by sulforhodamine B assay; assay type: cell-based; conditions: chlorocebus sabaeus, Vero cells; outline: as §1
Vero = assay: as §2; assay type: cell-based; conditions: chlorocebus sabaeus, vero, 48 h; outline: as §1

Structure (SMILES)	GI50 (U-251)	TGI (U-251)	GI50 (MCF7)	TGI (MCF7)	GI50 [2]	TGI [2]	GI50 (NCI-H460)	TGI (NCI-H460)	GI50 (786-0)	TGI (786-0)	GI50 (PC-3)	TGI (PC-3)	GI50 [3]	TGI [3]	GI50 (HT-29)	TGI (HT-29)	GI50 (K562)	TGI (K562)	GI50 at 48 h [4]	TGI (Vero)	other results
CC1=CC[C@H](C(C)(C)NC(=S)N/N=C/c2ccc(F)cc2)CC1	> 100 µM	> 100 µM	> 100 µM	> 100 µM	> 100 µM	> 100 µM	> 100 µM	> 100 µM	> 100 µM	> 100 µM	< 0.04 µM	< 0.9 µM	> 100 µM	> 100 µM	> 100 µM	> 100 µM	> 100 µM	> 100 µM	> 100 µM	> 100 µM	GI50 [1]: > 100 µM; TGI [1]: > 100 µM
CC1=CC[C@H](C(C)(C)NC(=S)N/N=C/c2ccc(Cl)cc2)CC1	69.5 µM	> 100 µM	18.3 µM	> 100 µM	65.2 µM	97.4 µM	7.8 µM	21.1 µM	74.9 µM	> 100 µM	0.05 µM	1.7 µM	8.6 µM	26.4 µM	13.6 µM	70.5 µM	0.3 µM	16.9 µM	70 µM	> 100 µM	GI50 [1]: 11.2 µM; TGI [1]: > 100 µM
CC1=CC[C@H](C(C)(C)NC(=S)N/N=C/c2cccc([N+](=O)[O-])c2)CC1	> 100 µM	> 100 µM	> 100 µM	> 100 µM	> 100 µM	> 100 µM	> 100 µM	> 100 µM	> 100 µM	> 100 µM	9.5 µM	88 µM	> 100 µM	> 100 µM	0.6 µM	21.9 µM	45.6 µM	> 100 µM	> 100 µM	> 100 µM	GI50 [1]: > 100 µM; TGI [1]: > 100 µM
C=C(C)[C@H]1CC=C(C)CC1 [D-LIMONENE]	> 100 µM	> 100 µM	> 100 µM	> 100 µM	> 100 µM	> 100 µM	> 100 µM	> 100 µM	> 100 µM	> 100 µM	> 100 µM	> 100 µM	> 100 µM	> 100 µM	> 100 µM	> 100 µM	23.9 µM	> 100 µM	> 100 µM	> 100 µM	
CC1=CC[C@H](C(C)(C)N=C=S)CC1	29.1 µM	> 100 µM	57.6 µM	> 100 µM	> 100 µM	> 100 µM	> 100 µM	> 100 µM	> 100 µM	> 100 µM	> 100 µM	> 100 µM	> 100 µM	> 100 µM	> 100 µM	> 100 µM	4 µM	> 100 µM	> 100 µM	> 100 µM	
COc1ccc(/C(C)=N/NC(=S)NC(C)(C)[C@H]2CC=C(C)CC2)cc1	43.4 µM	> 100 µM	5 µM	> 100 µM	> 100 µM	> 100 µM	90.6 µM	> 100 µM	> 100 µM	> 100 µM	83.6 µM	> 100 µM	74.9 µM	> 100 µM	18.7 µM	> 100 µM	54 µM	> 100 µM	> 100 µM	> 100 µM	GI50 [1]: 95.3 µM; TGI [1]: > 100 µM
CC1=CC[C@H](C(C)(C)NC(=S)N/N=C(\C)c2ccccc2)CC1	> 100 µM	> 100 µM	20.7 µM	> 100 µM	> 100 µM	> 100 µM	> 100 µM	> 100 µM	> 100 µM	> 100 µM	> 100 µM	> 100 µM	> 100 µM	> 100 µM	29.5 µM	> 100 µM	> 100 µM	> 100 µM	> 100 µM	> 100 µM	GI50 [1]: > 100 µM; TGI [1]: > 100 µM
CC1=CC[C@H](C(C)(C)NC(=S)N/N=C/c2ccc(C)cc2)CC1	89.2 µM	> 100 µM	15.2 µM	93.6 µM	78.5 µM	> 100 µM	75.7 µM	> 100 µM	87.2 µM	> 100 µM	< 0.04 µM	0.9 µM	67.2 µM	> 100 µM	20.2 µM	94.5 µM	1.6 µM	56.8 µM	81.4 µM	> 100 µM	GI50 [1]: 75.9 µM; TGI [1]: > 100 µM
CC1=CC[C@H](C(C)(C)NC(=S)N/N=C(\C)c2ccc([N+](=O)[O-])cc2)CC1	7 µM	29.3 µM	8 µM	77.5 µM	9.9 µM	> 100 µM	50.8 µM	83.7 µM	21.7 µM	> 100 µM	62.6 µM	> 100 µM	7.7 µM	29.3 µM	29.9 µM	> 100 µM	83.4 µM	> 100 µM	67.1 µM	> 100 µM	GI50 [1]: 7.2 µM; TGI [1]: 46.8 µM
CC1=CC[C@H](C(C)(C)NC(=S)N/N=C/c2cccc(Cl)c2)CC1	7.9 µM	35.8 µM	8 µM	61 µM	67.5 µM	> 100 µM	1.4 µM	21.4 µM	9.2 µM	26.9 µM	0.6 µM	6.6 µM	13.6 µM	80.5 µM	7.9 µM	53 µM	5.4 µM	> 100 µM	14.8 µM	> 100 µM	GI50 [1]: 9 µM; TGI [1]: 39.8 µM
CC1=CC[C@H](C(C)(C)NC(=S)N/N=C/c2ccco2)CC1	9.7 µM	81.5 µM	9.3 µM	53.7 µM	9.8 µM	14.1 µM	13.5 µM	10.8 µM	11.7 µM	9.8 µM	13.5 µM	27.2 µM	10.8 µM	13.8 µM	7.2 µM	26.9 µM	0.1 µM	> 100 µM	5.1 µM	14.7 µM	GI50 [1]: 10.7 µM; TGI [1]: 14.1 µM
COc1cc(/C=N/NC(=S)NC(C)(C)[C@H]2CC=C(C)CC2)ccc1O	11.7 µM	32.6 µM	14.8 µM	63.9 µM	23.9 µM	> 100 µM	> 100 µM	> 100 µM	12.9 µM	35.4 µM	0.3 µM	8.3 µM	53.5 µM	> 100 µM	< 0.04 µM	< 0.7 µM	1.9 µM	85.2 µM	19.7 µM	91.8 µM	GI50 [1]: 14.7 µM; TGI [1]: 42.3 µM
CC1=CC[C@H](C(C)(C)NC(=S)N/N=C/c2ccc[nH]2)CC1	0.08 µM	3.9 µM	3.9 µM	11.5 µM	78 µM	> 100 µM	18 µM	57.5 µM	20.8 µM	> 100 µM	2.8 µM	> 100 µM	33.5 µM	> 100 µM	27.5 µM	> 100 µM	23.4 µM	> 100 µM	20.5 µM	> 100 µM	GI50 [1]: 14.8 µM; TGI [1]: 49.9 µM
CC1=CC[C@H](C(C)(C)NC(=S)NN)CC1	0.2 µM	10.1 µM	0.9 µM	46.7 µM	39.3 µM	> 100 µM	42 µM	> 100 µM	> 100 µM	> 100 µM	44.5 µM	> 100 µM	41.9 µM	> 100 µM	60.1 µM	> 100 µM	> 100 µM	> 100 µM	49.5 µM	> 100 µM	
CC(=O)O[C@H]1C(=O)[C@@]2(C)[C@H]([C@H](OC(=O)c3ccccc3)[C@]3(O)C[C@H](OC(=O)[C@H](O)[C@@H](NC(=O)c4ccccc4)c4ccccc4)C(C)=C1C3(C)C)[C@]1(OC(C)=O)CO[C@@H]1C[C@@H]2O [PACLITAXEL]	0.003 µM	0.1 µM	0.005 µM	0.4 µM	0.04 µM	0.4 µM	0.1 µM	0.08 µM	0.02 µM	0.8 µM	< 0.1 µM	< 0.03 µM	0.2 µM	< 0.03 µM	0.001 µM	< 0.03 µM	0.1 µM	0.1 µM	0.03 µM		GI50 [1]: 0.01 µM; TGI [1]: 0.5 µM
